Results taken from ChEMBL document CHEMBL1142874, “Design and synthesis of anticonvulsants from a combined phthalimide-GABA-anilide and hydrazone pharmacophore” (Eur J Med Chem, 2007).
The source made the active and inactive calls. The calls are words filed in the database; no cut-off is given here.

Key:
[1] = system: Mus musculus; assay: Anticonvulsant activity in Albino CF1 mouse upto 300 mg/kg, ip in maximal electroshock seizure test; format: functional, organism-based; set-up: dose 300 mg/kg
Method in brief: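 Mice dosed i.p. (0.01 mL/g) at 30, 100 and 300 mg/kg. Electroshock challenge run 30 min and 4 h after dosing.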

[2] = system: Mus musculus; assay: Anticonvulsant activity against subcutaneous pentylenetetrazole-induced seizure in Albino CF1 mouse at 300 mg/kg, ip after 0.5 hrs; format: functional, organism-based; set-up: dose 300 mg/kg
Method in brief: (§1)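 Test compounds given i.p. to mice at 0.01 mL/g, at 30, 100 or 300 mg/kg. The seizure challenge followed at 0.5 h and at 4 h after dosing. The value recorded is the lowest dose that protected half or more of the mice. Where no activity was seen, the maximum dose given was 300 mg/kg.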

[3] = system: Mus musculus; assay: Anticonvulsant activity against subcutaneous pentylenetetrazole-induced seizure in Albino CF1 mouse at 300 mg/kg, ip after 4 hrs; format: functional, organism-based; set-up: dose 300 mg/kg; method in brief: as §1
[4] = system: Mus musculus; assay: Anticonvulsant activity against subcutaneous strychnine-induced seizure in Albino CF1 mouse at 300 mg/kg, ip after 0.5 hrs; format: functional, organism-based; set-up: dose 300 mg/kg; method in brief: as §1
[5] = system: Mus musculus; assay: Anticonvulsant activity against intraperitoneal picrotoxin-induced seizure in Albino CF1 mouse at 300 mg/kg, ip after 0.5 hrs; format: functional, organism-based; set-up: dose 300 mg/kg
Method in brief: (§2)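 Mice received the test compound by intraperitoneal injection at 30, 100 or 300 mg/kg. They were then challenged with intraperitoneal picrotoxin and scored for anticonvulsant protection 0.5 h or 4 h after dosing. The value recorded is the lowest dose that protected half or more of the mice. A dash means no activity up to 300 mg/kg.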

[6] = system: Mus musculus; assay: Anticonvulsant activity against intraperitoneal picrotoxin-induced seizure in Albino CF1 mouse at 300 mg/kg, ip after 4 hrs; format: functional, organism-based; set-up: dose 300 mg/kg; method in brief: as §2
[7] = system: Mus musculus; assay: Neurotoxicity in Albino CF1 mouse at 100 mg/kg, ip after 0.5 hrs by Rotarod test; format: toxicity, organism-based; set-up: dose 100 mg/kg, route intraperitoneal; details: in vivo
Method in brief: (§3)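 Rotarod test in mice pre-trained to stay on the rod for two consecutive 90 s trials. Compounds given i.p. at 30, 100 or 300 mg/kg, with testing at 0.5 h and 4 h. Deficit was scored as failure to keep balance on the rod for 1 min in each of three trials. The value recorded is the lowest dose affecting half or more of the mice.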

[8] = system: Mus musculus; assay: Neurotoxicity in Albino CF1 mouse at 300 mg/kg, ip after 4 hrs by Rotarod test; format: toxicity, organism-based; set-up: dose 300 mg/kg, route intraperitoneal; details: in vivo; method in brief: as §3
[9] = system: Mus musculus; assay: Anticonvulsant activity against subcutaneous strychnine-induced seizure in Albino CF1 mouse at 300 mg/kg, ip after 4 hrs; format: functional, organism-based; set-up: dose 300 mg/kg; method in brief: as §1
[10] = system: Mus musculus; assay: Anticonvulsant activity against subcutaneous strychnine-induced seizure in Albino CF1 mouse at 100 mg/kg, ip after 0.5 hrs; format: functional, organism-based; set-up: dose 100 mg/kg; method in brief: as §1
[11] = system: Mus musculus; assay: Anticonvulsant activity against intraperitoneal picrotoxin-induced seizure in Albino CF1 mouse at 100 mg/kg, ip after 0.5 hrs; format: functional, organism-based; set-up: dose 100 mg/kg; method in brief: as §2
[12] = system: Mus musculus; assay: Anticonvulsant activity against intraperitoneal picrotoxin-induced seizure in Albino CF1 mouse at 100 mg/kg, ip after 4 hrs; format: functional, organism-based; set-up: dose 100 mg/kg; method in brief: as §2
[13] = system: Mus musculus; assay: Neurotoxicity in Albino CF1 mouse at 300 mg/kg, ip after 0.5 hrs by Rotarod test; format: toxicity, organism-based; set-up: dose 300 mg/kg, route intraperitoneal; details: in vivo; method in brief: as §3
[14] = system: Mus musculus; assay: Anticonvulsant activity against subcutaneous strychnine-induced seizure in Albino CF1 mouse at 100 mg/kg, ip after 4 hrs; format: functional, organism-based; set-up: dose 100 mg/kg; method in brief: as §1
[15] = system: Mus musculus; assay: Neurotoxicity in Albino CF1 mouse at 100 mg/kg, ip after 4 hrs by Rotarod test; format: toxicity, organism-based; set-up: dose 100 mg/kg, route intraperitoneal; details: in vivo; method in brief: as §3
[16] = system: Mus musculus; assay: Anticonvulsant activity against subcutaneous pentylenetetrazole-induced seizure in Albino CF1 mouse at 30 mg/kg, ip after 4 hrs; format: functional, organism-based; set-up: dose 30 mg/kg; method in brief: as §1

Row | SMILES | Activity [1] | Activity [2] | Activity [3] | Activity [4] | Activity [5] | Activity [6] | Activity [7] | Activity [8] | Activity [9] | Activity [10] | Activity [11] | Activity [12] | Activity [13] | Activity [14] | Activity [15] | Activity [16]
1 | Cc1ccc(C)c(NC(=O)CCCN2C(=O)c3ccccc3C2=O)c1 | inactive | inactive | inactive | Active | Active | inactive | Active | Active | Active | – | – | – | – | – | – | –
2 | O=C(CCCN1C(=O)c2ccccc2C1=O)N/N=C\c1ccccc1 | inactive | inactive | inactive | – | – | – | – | Not Active | – | Active | Active | Active | Not Active | Active | – | –
3 | O=C1NC(=O)C(c2ccccc2)(c2ccccc2)N1 [PHENYTOIN] | inactive | inactive | inactive | inactive | inactive | inactive | Active | – | inactive | – | – | – | – | – | Active | –
4 | O=C(CCCN1C(=O)c2ccccc2C1=O)Nc1ccccc1Br | inactive | inactive | inactive | inactive | – | Active | – | Not Active | inactive | – | Active | – | Not Active | – | – | –
5 | CCC1(C)CC(=O)NC1=O (centres undefined) [ETHOSUXIMIDE] | inactive | Active | inactive | inactive | inactive | inactive | – | Not Active | inactive | – | – | – | Not Active | – | – | –
6 | CC/C(C)=N/NC(=O)CCCN1C(=O)c2ccccc2C1=O | inactive | inactive | inactive | inactive | Active | inactive | – | Not Active | inactive | – | – | – | Not Active | – | – | –
7 | Cc1ccc(NC(=O)CCCN2C(=O)c3ccccc3C2=O)c(C)c1 | inactive | inactive | – | inactive | Active | inactive | – | Active | inactive | – | – | – | Active | – | – | Active
8 | O=C(CCCN1C(=O)c2ccccc2C1=O)N/N=C\c1cccc([N+](=O)[O-])c1 | inactive | Active | inactive | inactive | Active | inactive | – | Not Active | inactive | – | – | – | Not Active | – | – | –
9 | C/C(=N/NC(=O)CCCN1C(=O)c2ccccc2C1=O)c1ccccc1O | inactive | inactive | inactive | – | – | Active | – | Not Active | – | Active | Active | – | Not Active | Active | – | –
10 | C/C(=N/NC(=O)CCCN1C(=O)c2ccccc2C1=O)c1ccc([N+](=O)[O-])cc1 | inactive | inactive | inactive | – | Active | inactive | – | Not Active | inactive | Active | – | – | Active | – | – | –
11 | O=C(CCCN1C(=O)c2ccccc2C1=O)NN=C(c1ccccc1)c1ccccc1 | inactive | inactive | inactive | inactive | Active | inactive | – | Not Active | inactive | – | – | – | Not Active | – | – | –
